Hits are enriched below; roughly 3.7% of the tested compounds scored in any of these assays.
MPTP block: mitochondrial permeability transition pore inhibitors, primary screen, biochemical, isolated mouse mitochondria, absorbance | inhibition, % at 10 µM | Ca2+ swelling absorbance, 30 min | actives 1.4% (n = 360,000);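 active = inhibition of 50% or more, scaled per plate between neutral and stimulator controls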;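 also: 0% = DMSO wells given calcium and 100% = 1 mM EGTA wells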
NR3A LBD binder: binders of NR3A ligand-binding domain, primary screen, biophysical, differential scanning fluorimetry, uHTS. NR3A LBD differential scanning fluorimetry, Tm shift; 0% = protein alone, 100% = glycine-bound protein. Tm shift relative to glycine control, % at 25 µM. Glutamate receptor ionotropic, NMDA 3A (GRIN3A) ligand-binding domain. actives 2.5% (n = 340,000);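 active = melting temperature shift of at least 10% of the positive control shift, at one fixed dose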
aDG glyco up: activators of alpha-DG glycosylation, primary screen, uHTS, Pro5-aDG cells, AlphaScreen; alpha-DG glycosylation AlphaScreen (IIH6); 0% Pro5, 100% B10-LARGE cell signal; activation, % at 10 µM; actives 0.22% (n = 360,000);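 active = activation of at least 8% versus controls, or a plate z-score of at least 8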;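 also: Pro5 are CHO cells carrying HIG-tagged alpha-DG that lacks glycosylation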
proCasp3 act: activators of human procaspase-3 D3A mutant, primary screen, biochemical, absorbance, PC-3 D3A mutant, single concentration; activation, % at 8.5 µM; recombinant procaspase-3 D3A, Ac-DEVD-pNA absorbance 405 nm; actives 0.11% (n = 330,000);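 active = activation above the mean of all tested compounds plus 3 SD, cut at about 21% in these data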;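 also: 0% = DMSO alone and 100% = DMSO wells spiked with extra 5 µM PC-3 D3A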
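Technique: 405 nm absorbance of p-nitroaniline, reads at 0 and 120 min; Test system: Procaspase-3 D3A mutant; Incubation: 1 h enzyme-compound preincubation, then 2 h substrate reaction, 25 °C; Repeats: singlicate, each compound tested once; Benchmarks: low control DMSO wells, high control DMSO plus 5 µM PC-3 D3A.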
procasp7 counter: procaspase-7 activators, primary screen, counter-screen for procaspase-3 activator project, biochemical, absorbance, HTS, human. Caspase-7 (Homo sapiens), P55210. actives 0.093% (n = 330,000). recombinant procaspase-7, Ac-DEVD-pNA absorbance 405 nm; D23A/D198A/D206A triple mutant, cannot self-cleave; scale: DMSO 0, 5 µM enzyme 100. activation, % at 8.5 µM;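 active = percent activation above the screen-wide mean plus 3 SD, cut at about 25% in these data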
Target sequence (P55210 whole entry D23A/D198A/D206A): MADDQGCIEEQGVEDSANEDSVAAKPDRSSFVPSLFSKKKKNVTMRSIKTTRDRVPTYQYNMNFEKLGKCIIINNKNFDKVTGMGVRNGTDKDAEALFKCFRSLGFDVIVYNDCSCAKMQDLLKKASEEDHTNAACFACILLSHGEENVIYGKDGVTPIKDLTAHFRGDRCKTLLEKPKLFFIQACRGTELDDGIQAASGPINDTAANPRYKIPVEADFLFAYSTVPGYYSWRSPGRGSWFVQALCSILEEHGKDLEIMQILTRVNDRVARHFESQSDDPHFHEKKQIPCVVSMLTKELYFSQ
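Assay system – Uncleavable procaspase-7 mutant enzyme · Quantity – 2 µM procaspase-7 mutant as dispensed · Times – 1 h preincubation, 2 h reaction · Dosing – single nominal 8.5 µM compound dose, 0.8% DMSO final · Buffer or medium – Zinc-free 50 mM HEPES buffer, pH 7.4, with NaCl and Triton X-100 · Detection – Epi-absorbance of released pNA at 405 nm, two timepoints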
An asterisk follows results filed as active; nt = no result shown.

SMILES | MPTP block | NR3A LBD binder | aDG glyco up | proCasp3 act | procasp7 counter
Cc1ccc(NC(=O)Nc2cccc(Cl)c2)c(C(=O)O)c1 | 11 | 12* | 0 | -7 | 2
O=[N+]([O-])c1cccc(S(=O)(=O)Nc2ccc(-c3ccc(N4CCCC4)nn3)cc2)c1 | 0 | 31* | 0 | 4 | -2
O=C(N/N=C/c1cc2c(cc1Br)OCO2)c1ccccn1 | 1 | -1 | 0 | 2 | 11
Cc1ccc2c(c1)[C@@H]1CN(C)CC[C@@H]1N2S(=O)(=O)c1ccc(F)cc1 | 0 | 14* | 0 | 0 | 4
O=C(NCc1cccc(F)c1)c1ccc(N2C(=O)Cn3c(cc4sccc43)C2=O)cc1 | -2 | 17* | 0 | 0 | 4
C[C@@H]1CN([C@H](C)CO)C(=O)CCCn2cc(nn2)CO[C@H]1CN(C)C(=O)c1ccncc1 | -1 | nt | 0 | nt | nt
O=C(COC(=O)c1ccc2[nH]c3c(c2c1)CCCC3)Nc1ccccc1 | 14 | 22* | 2 | 0 | 4
COc1ccccc1CNC(=O)c1cc(-c2cc(F)ccc2OC(C)C)n[nH]1 | -1 | nt | 1 | nt | nt
C=CC1=CCN(S(=O)(=O)C(C)(C)C)[C@H]1CCO | -2 | nt | 0 | nt | nt
O=C(Nc1ccc(NC(=O)c2cc3ccccc3o2)cc1)c1ccco1 | 0 | 26* | 0 | 1 | 4
Nc1ncnc2c1ncn2[C@@H]1O[C@H](C(=O)N[C@H]2c3ccccc3C[C@H]2OC=O)[C@@H](O)[C@H]1O | 1 | nt | 0 | nt | nt
CN(C(=O)COC(=O)c1c2c(nc3ccccc13)/C(=C/c1cccc([N+](=O)[O-])c1)CCC2)C1CCS(=O)(=O)C1 (configuration not stated) | -1 | 3 | -1 | 1 | 9
CC(C)(C)c1ccc(C(=O)Nc2ccc(S(=O)(=O)Nc3cnc4ccccc4n3)cc2)cc1 | 3 | 13* | 0 | 11 | 10
CCOc1ccc(NC(=O)c2ccccc2NC(=O)CNC2CCCC(C)C2C)cc1 (configuration not stated) | 2 | 13* | 1 | 3 | 6
Cc1c(NC(=O)/C(C#N)=C/c2ccc(-c3ccccc3Cl)o2)c(=O)n(-c2ccccc2)n1C | 1 | 2 | 1 | -1 | -1
CC(=O)c1ccc(S(=O)(=O)N2CCC(NC(=O)Nc3cccc(F)c3)CC2)cc1 | 0 | -4 | 0 | 5 | 7
CC(=O)c1cccc(NC(=O)c2cccc3c(-c4cccnc4)coc23)c1 | 2 | nt | 0 | nt | nt
CCOc1ccc2nc(NC(=O)/C=C/c3ccc4c(c3)OCO4)sc2c1 | 1 | 35* | 0 | -4 | 1
CCc1cccc2c(C(=O)CN3C(=O)NC4(CCCCC4)C3=O)c[nH]c12 | 0 | -1 | 0 | -3 | -2
CCCNC(=O)c1cc(C2CCCN(S(=O)(=O)c3cccs3)C2)on1 (configuration not stated) | -1 | nt | 0 | nt | nt
Cc1ccc(C2=NOC(=O)/C2=C\c2ccc(C)o2)cc1 | 6 | 13* | 0 | -16 | -6
N#CCSc1ccc(-c2nc3ccccc3[nH]2)cn1 | 0 | -10 | 0 | 5 | 2
COc1ccc(C/C(N)=N/OC(=O)c2cccc([N+](=O)[O-])c2)cc1 | 0 | 14* | 0 | 1 | 5
Oc1[nH]c2ccc(Br)cc2c1N=Nc1ccc(C(F)(F)F)cn1 | 16 | 21* | 1 | 3 | 1
O=C(NCc1ccccn1)[C@@H]1CCCN1C(=O)[C@@H]1CCCN1C(=O)c1c(F)cccc1F | -2 | nt | 0 | nt | nt
SMILES | MPTP block | NR3A LBD binder | aDG glyco up | proCasp3 act | procasp7 counter
O=[N+]([O-])c1cc(Cl)cc2c1nc(NCCO)c1ccccc12 | 2 | 13* | 0 | -2 | 3
CN(CC(=O)Nc1ccc(Cl)c(C(F)(F)F)c1)C(=O)Cc1c[nH]c2ccccc12 | 1 | 12* | 0 | -3 | 2
Cc1oc(/N=C/c2ccccc2)c(C#N)c1C | -1 | 3 | 0 | nt | nt
Cc1ccc2c(C)c(C)c(=O)n(C)c2c1 | -2 | 11* | 0 | nt | nt
O=C(CSc1ccc(-c2nc3ccccc3[nH]2)cn1)Nc1ccc(S(=O)(=O)NC2CC2)cc1 | 1 | 21* | 0 | -8 | 11
COc1ccc(C(c2nnnn2C2CCCC2)N2CCC(C(N)=O)CC2)c(OC)c1 (configuration not stated) | 1 | 14* | -1 | nt | nt
Cc1ccc(-n2ccc(=O)c(C(=O)Nc3ccc(S(=O)(=O)N4CCOCC4)cc3)n2)cc1 | -1 | 12* | 0 | -2 | -8
